Test results taken from ChEMBL document CHEMBL3352168, “Potent, orally available, selective COX-2 inhibitors based on 2-imidazoline core” (Eur J Med Chem, 2014).

Legend:
[1] = target: T1, Prostaglandin G/H synthase 1 (Ovis aries) (UniProt P05979); assay: Inhibition of ovine COX1 using fluorometric substrate at 100 uM by fluorescent inhibitor screening assay
T1 sequence (whole entry): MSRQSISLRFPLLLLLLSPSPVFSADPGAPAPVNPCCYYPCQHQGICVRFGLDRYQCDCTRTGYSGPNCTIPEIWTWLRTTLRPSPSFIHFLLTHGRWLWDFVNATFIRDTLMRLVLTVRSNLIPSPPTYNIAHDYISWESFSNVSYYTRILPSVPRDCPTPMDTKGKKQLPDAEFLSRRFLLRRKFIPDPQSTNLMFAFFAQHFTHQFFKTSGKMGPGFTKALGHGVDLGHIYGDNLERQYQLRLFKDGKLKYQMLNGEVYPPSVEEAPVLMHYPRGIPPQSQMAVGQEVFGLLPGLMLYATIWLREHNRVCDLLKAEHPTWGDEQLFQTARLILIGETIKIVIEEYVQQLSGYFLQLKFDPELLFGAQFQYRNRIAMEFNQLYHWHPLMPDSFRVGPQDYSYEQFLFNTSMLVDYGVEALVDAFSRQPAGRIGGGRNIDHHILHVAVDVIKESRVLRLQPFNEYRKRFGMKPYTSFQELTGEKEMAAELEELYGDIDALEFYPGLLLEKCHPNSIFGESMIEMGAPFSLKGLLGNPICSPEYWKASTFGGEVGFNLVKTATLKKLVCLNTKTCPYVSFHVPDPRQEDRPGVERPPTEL

[2] = target: T2, Prostaglandin G/H synthase 2 (Homo sapiens, UniProt P35354); assay: Inhibition of human recombinant COX2 using fluorometric substrate by fluorescent inhibitor screening assay
T2 sequence (P35354 whole entry): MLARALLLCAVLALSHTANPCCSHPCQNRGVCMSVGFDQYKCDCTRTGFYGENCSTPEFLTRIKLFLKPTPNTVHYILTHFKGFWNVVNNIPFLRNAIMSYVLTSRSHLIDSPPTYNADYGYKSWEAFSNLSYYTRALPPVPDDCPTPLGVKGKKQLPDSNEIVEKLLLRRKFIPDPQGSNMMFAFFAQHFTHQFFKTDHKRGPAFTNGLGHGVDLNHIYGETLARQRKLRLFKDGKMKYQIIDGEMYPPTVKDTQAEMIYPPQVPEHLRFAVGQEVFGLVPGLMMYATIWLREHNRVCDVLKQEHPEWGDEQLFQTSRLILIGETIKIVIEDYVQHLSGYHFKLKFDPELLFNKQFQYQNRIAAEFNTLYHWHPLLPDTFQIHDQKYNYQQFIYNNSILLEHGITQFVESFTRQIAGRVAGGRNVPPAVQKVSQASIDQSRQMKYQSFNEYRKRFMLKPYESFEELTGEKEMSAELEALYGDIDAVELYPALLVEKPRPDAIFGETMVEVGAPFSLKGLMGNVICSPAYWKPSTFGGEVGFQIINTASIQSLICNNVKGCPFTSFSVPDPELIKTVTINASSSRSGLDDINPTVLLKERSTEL
Method in brief: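 Human recombinant COX-2 in 100 mM Tris-HCl pH 8.0 with heme and ADHP fluorometric substrate; inhibitor added at final […] (units as printed) from DMSO stocks; reaction started with arachidonic acid, 2 min at room temperature. Resorufin fluorescence read at ex 535/em 590 nm; % inhibition vs no-inhibitor activity; IC50 from concentration–inhibition curve, triplicate determinations.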

[3] = Half life in C57Bl mouse brain at 10 mg/kg, po; format: ADME, organism-based; parameters: dose 10 mg/kg, route oral
Method in brief: (§1)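 Male C57Bl mice, about 2 months old, 18.1–23.6 g, fasted overnight, dosed by oral gavage; 4 animals per group plus non-dosed control group; killed by cervical dislocation for blood and whole brain. Plasma precipitated with internal standard; brain homogenized in 67% methanol, centrifuged, spiked with internal standard; quantified by HPLC-MS against blank-brain calibration.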

[4] = test system: Brain; assay: Half life in C57Bl mouse brain assessed as aromatization metabolite at 10 mg/kg, po; format: ADME, organism-based; parameters: dose 10 mg/kg, route oral; settings: in vivo
[5] = test system: Plasma; assay: Tmax in C57Bl mouse plasma assessed as aromatization metabolite at 10 mg/kg, po; format: ADME, organism-based; parameters: dose 10 mg/kg, route oral; settings: in vivo
[6] = test system: Plasma; assay: AUC (0 to infinity) in C57Bl mouse plasma assessed as aromatization metabolite at 10 mg/kg, po; format: ADME, organism-based; parameters: dose 10 mg/kg, route oral, time infinity; settings: in vivo
[7] = Tmax in C57Bl mouse brain at 10 mg/kg, po; format: ADME, organism-based; parameters: dose 10 mg/kg, route oral; method in brief: as §1
[8] = test system: Plasma; assay: AUC (0 to 240 mins) in C57Bl mouse plasma assessed as aromatization metabolite at 10 mg/kg, po; format: ADME, organism-based; parameters: time < 4 hr, dose 10 mg/kg, route oral; settings: in vivo, 4 h
[9] = test system: Brain; assay: Drug metabolism in C57Bl mouse brain at 10 mg/kg, po; format: ADME, organism-based; parameters: dose 10 mg/kg, route oral; settings: in vivo
[10] = Clearance in C57Bl mouse plasma at 10 mg/kg, po; format: ADME, organism-based; parameters: dose 10 mg/kg, route oral; method in brief: as §1
[11] = test system: Plasma; assay: Volume of distribution at steady state in C57Bl mouse plasma at 10 mg/kg, po; format: ADME, organism-based; parameters: dose 10 mg/kg, route oral; settings: in vivo; method in brief: as §1
[12] = test system: Plasma; assay: Half life in C57Bl mouse plasma assessed as aromatization metabolite at 10 mg/kg, po; format: ADME, organism-based; parameters: dose 10 mg/kg, route oral; settings: in vivo
[13] = Tmax in C57Bl mouse plasma at 10 mg/kg, po; format: ADME, organism-based; parameters: dose 10 mg/kg, route oral; method in brief: as §1
[14] = AUC (0 to infinity) in C57Bl mouse plasma at 10 mg/kg, po; format: ADME, organism-based; parameters: time infinity, dose 10 mg/kg, route oral; method in brief: as §1
[15] = test system: Brain; assay: AUC (0 to infinity) in C57Bl mouse brain assessed as aromatization metabolite at 10 mg/kg, po; format: ADME, organism-based; parameters: time infinity, dose 10 mg/kg, route oral; settings: in vivo
[16] = AUC (0 to 240 mins) in C57Bl mouse brain at 10 mg/kg, po; format: ADME, organism-based; parameters: time < 4 hr, dose 10 mg/kg, route oral; method in brief: as §1
[17] = test system: Brain; assay: Tmax in C57Bl mouse brain assessed as aromatization metabolite at 10 mg/kg, po; format: ADME, organism-based; parameters: dose 10 mg/kg, route oral; settings: in vivo
[18] = test system: Mus musculus; assay: Antiinflammatory activity in mouse assessed as reduction in carrageenan-induced inflamed paw volume at 3.7 mg/kg, ip relative to untreated control; format: functional; settings: route intraperitoneal
[19] = test system: Plasma; assay: Cmax in C57Bl mouse plasma assessed as aromatization metabolite at 10 mg/kg, po; format: ADME, organism-based; parameters: dose 10 mg/kg, route oral; settings: in vivo
[20] = AUC (0 to 240 mins) in C57Bl mouse plasma at 10 mg/kg, po; format: ADME, organism-based; parameters: time < 4 hr, dose 10 mg/kg, route oral; method in brief: as §1
[21] = Half life in C57Bl mouse plasma at 10 mg/kg, po; format: ADME, organism-based; parameters: dose 10 mg/kg, route oral; method in brief: as §1
[22] = test system: Plasma; assay: Drug metabolism in C57Bl mouse plasma at 10 mg/kg, po; format: ADME, organism-based; parameters: dose 10 mg/kg, route oral; settings: in vivo
[23] = Cmax in C57Bl mouse plasma at 10 mg/kg, po; format: ADME, organism-based; parameters: dose 10 mg/kg, route oral; method in brief: as §1
[24] = test system: Brain; assay: AUC (0 to 240 mins) in C57Bl mouse brain assessed as aromatization metabolite at 10 mg/kg, po; format: ADME, organism-based; parameters: time < 4 hr, dose 10 mg/kg, route oral; settings: in vivo, 4 h
[25] = AUC (0 to infinity) in C57Bl mouse brain at 10 mg/kg, po; format: ADME, organism-based; parameters: time infinity, dose 10 mg/kg, route oral; method in brief: as §1
[26] = Cmax in C57Bl mouse brain at 10 mg/kg, po; format: ADME, organism-based; parameters: dose 10 mg/kg, route oral; method in brief: as §1
[27] = test system: Brain; assay: Cmax in C57Bl mouse brain assessed as aromatization metabolite at 10 mg/kg, po; format: ADME, organism-based; parameters: dose 10 mg/kg, route oral; settings: in vivo

## NS(=O)(=O)c1ccc(N2CCN=C2c2ccc(Cl)c(C(F)(F)F)c2)cc1
[1]
  inhibition: 2.7%
[2]
  IC50: 1.8 µM

## NS(=O)(=O)c1ccc(N2CCN=C2c2ccc(Cl)cc2)cc1
[1]
  inhibition: 0.4%
[2]
  IC50: 3.4 µM

## CS(=O)(=O)c1ccc(N2CCN=C2c2cccc(F)c2)cc1
[1]
  inhibition: 0.7%
[2]
  IC50: > 10 µM

## NS(=O)(=O)c1ccc(N2CCN=C2c2ccc(F)cc2)cc1
[1]
  inhibition: 11.4%
[2]
  IC50: 6.9 µM

## CS(=O)(=O)c1ccc(N2CCN=C2c2cccc(Cl)c2)cc1
[1]
  inhibition: 1.4%
[2]
  IC50: 8.1 µM

## CC1CN(c2ccc(S(N)(=O)=O)cc2)C(c2ccc(Cl)cc2)=N1 (racemic)
[1]
  inhibition: 3.2%
[2]
  IC50: > 10 µM

## NS(=O)(=O)c1ccc(N2CCN=C2c2ccc(Cl)c(Cl)c2)cc1
[3]
  half-life: 0.967 h
[1]
  inhibition: 8.7%
[4]
  t1/2: 1.87 h
[5]
  Tmax: 2 h
[6]
  AUC: 364739 ng·min/mL
[7]
  Tmax: 0.5 h
[8]
  AUC: 145573 ng·min/mL
[9]
  Drug metabolism: metabolite_detected
[10]
  CL/F: 13 mL/min/kg
[11]
  Vdss: 1.22 L/kg
[2]
  IC50: 0.3 µM
[12]
  t1/2: 4.65 h
[13]
  Tmax: 5 min
[14]
  AUC(0-inf): 12700 ng·h/mL
[15]
  AUC: 8533 ng·min/mL
[16]
  AUC(0-t) at 4 h: 491 ng·h/mL
[17]
  Tmax: 2 h
[18]
  inhibition in vivo at 3.7 mg/kg: 56%
[19]
  Cmax: 735 ng/mL
[20]
  AUC(0-t) at 4 h: 11700 ng·h/mL
[21]
  half-life: 1.08 h
[22]
  Drug metabolism: metabolite_detected
[23]
  Cmax: 6140 ng/mL
[24]
  AUC: 5969 ng·min/mL
[25]
  AUC(0-inf): 525 ng·h/mL
[26]
  Cmax: 267 ng/mL
[27]
  Cmax: 33 ng/mL

## CC1CN(c2ccc(S(N)(=O)=O)cc2)C(c2cccc(Br)c2)=N1 (racemic)
[1]
  inhibition: 20.2%
[2]
  IC50: > 10 µM

## CS(=O)(=O)c1ccc(N2CCN=C2c2ccc(F)c(F)c2)cc1
[1]
  inhibition: 9.2%
[2]
  IC50: > 10 µM

## NS(=O)(=O)c1ccc(N2CCN=C2c2ccc(F)c(F)c2)cc1
[1]
  inhibition: 6.6%
[2]
  IC50: 6.7 µM

## Cc1cccc(C2=NCCN2c2ccc(S(N)(=O)=O)cc2)c1
[1]
  inhibition: 1.5%
[2]
  IC50: > 10 µM

## CS(=O)(=O)c1ccc(N2CCN=C2c2ccc(F)cc2)cc1
[1]
  inhibition: 12.6%
[2]
  IC50: > 10 µM

## NS(=O)(=O)c1ccc(N2CCN=C2c2cccc(Cl)c2)cc1
[1]
  inhibition: -8%
[2]
  IC50: 2.5 µM

## COc1ccc(C2=NCCN2c2ccc(S(N)(=O)=O)cc2)cc1Cl
[1]
  inhibition: 3%
[2]
  IC50: 6.2 µM

## COc1cc(C2=NCCN2c2ccc(S(C)(=O)=O)cc2)ccc1F
[1]
  inhibition: -4.3%
[2]
  IC50: > 10 µM
